From ChEMBL document CHEMBL3596186, “Synthesis and biological evaluation of diarylthiazole derivatives as antimitotic and antivascular agents with potent antitumor activity” (Bioorg Med Chem, 2015)
The source made the active and inactive calls. The rule behind the calls is not given here.

Legend:
[1] = tested on: NCI-H1975; test: Resistance ratio, ratio of IC50 for human gefitinib-resistant NCI-H1975 cells to IC50 for human HCC827 cells; type: functional
[2] = tested on: HCT-116; test: Induction of apoptosis in human HCT116 cells assessed as late apoptotic cells at 0.2 uM after 48 hrs by annexin V/propidium iodide staining-based flow cytometry (reference value: 1.71%); type: functional
How it was run: (§1)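 HCT116 cells treated with compound or DMSO for 24 or 48 h, trypsinized, washed twice in PBS and dual-stained with annexin-V and PI. Analysed by flow cytometry: early apoptotic cells scored as annexin-V+/PI−, late apoptotic cells as annexin-V+/PI+.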

[3] = tested on: HepG2; test: Cell cycle arrest in human HepG2 cells assessed as accumulation at G1 phase at 0.2 uM after 24 hrs by flow cytometry (reference value: 62.74%); type: functional
[4] = tested on: HepG2; test: Induction of apoptosis in human HepG2 cells assessed as late apoptotic cells at 0.5 uM after 48 hrs by annexin V/propidium iodide staining-based flow cytometry (reference value: 3.74%); type: functional
[5] = tested on: HepG2; test: Cell cycle arrest in human HepG2 cells assessed as accumulation at S phase at 1 uM after 24 hrs by flow cytometry (reference value: 23.97%); type: functional
[6] = tested on: HepG2; test: Induction of apoptosis in human HepG2 cells assessed as viable cells at 0.5 uM after 48 hrs by annexin V/propidium iodide staining-based flow cytometry (reference value: 89.8%); type: functional; details: HepG2, 48 h, read-out: Activity
[7] = tested on: HCT-116; test: Induction of apoptosis in human HCT116 cells assessed as necrotic cells at 1 uM after 48 hrs by annexin V/propidium iodide staining-based flow cytometry (reference value: 3.49%); type: functional
[8] = tested on: HepG2; test: Induction of apoptosis in human HepG2 cells assessed as late apoptotic cells at 0.5 uM after 24 hrs by annexin V/propidium iodide staining-based flow cytometry (reference value: 3.74%); type: functional
[9] = tested on: HepG2; test: Antimitotic activity in human HepG2 cells assessed as inhibition of microtubule formation at 0.2 uM after 24 hrs by DAPI staining-based immmunofluorescence assay; type: functional, cell-based
How it was run: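 HepG2 cells seeded in 6-well plates and treated with compound. Fixed in 4% paraformaldehyde, permeabilized with 0.5% Triton X-100 in PBS, blocked 30 min in 5% goat serum at room temperature. Stained with monoclonal anti-α-tubulin 1 h at room temperature, then fluorescent secondary antibody, nuclei labelled with DAPI. Viewed by fluorescence microscopy.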

[10] = tested on: HCT-116; test: Induction of apoptosis in human HCT116 cells assessed as viable cells at 0.5 uM after 48 hrs by annexin V/propidium iodide staining-based flow cytometry (reference value: 92%); type: functional; details: HCT-116, 48 h, read-out: Activity
[11] = tested on: HCT-116; test: Antitumor activity against human HCT116 cells xenografted in Balb/c athymic nude mouse assessed as tumor growth inhibition at 50 mg/kg, ip administered daily after 42 days; type: functional; details: HCT-116, ip, 1008 h, read-out: TGI
How it was run: (§2)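 Female Balb/C athymic nude mice, 5-6 weeks old, implanted s.c. in the right flank with HCT116 cells in 100 µL HBSS. Tumor volume (π/6 × L × W²) and body weight measured every 2 days. Inhibition = (1 − treated/control tumor weight) × 100%.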

[12] = tested on: MCF7; test: Resistance ratio, ratio of IC50 for human doxorubicin-resistant MCF7 cells to IC50 for human MCF7 cells; type: functional
How it was run: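 MTT assay: log-phase cells at 40,000-50,000 cells/mL in RPMI-1640 with 10% FBS, exposed to graded concentrations for 48 h, then MTT 3 h, DMSO solubilization, absorbance at 570 nm. IC50 from growth versus untreated control, at least three independent experiments. Ratio = resistant-line IC50 / parental-line IC50.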

[13] = tested on: HepG2; test: Induction of apoptosis in human HepG2 cells assessed as viable cells at 0.5 uM after 24 hrs by annexin V/propidium iodide staining-based flow cytometry (reference value: 89.8%); type: functional; details: HepG2, 24 h, read-out: Activity
[14] = tested on: HCT-116; test: Induction of apoptosis in human HCT116 cells assessed as late apoptotic cells at 0.5 uM after 24 hrs by annexin V/propidium iodide staining-based flow cytometry (reference value: 1.71%); type: functional; how it was run: as §1
[15] = tested on: HCT-116; test: Induction of apoptosis in human HCT116 cells assessed as viable cells at 0.2 uM after 24 hrs by annexin V/propidium iodide staining-based flow cytometry (reference value: 92%); type: functional; details: HCT-116, 24 h, read-out: Activity
[16] = Antiproliferative activity against human HCC827 cells after 48 hrs by MTT assay; type: functional, cell-based; details: HCC827, 48 h
[17] = tested on: HCT-116; test: Induction of apoptosis in human HCT116 cells assessed as viable cells at 1 uM after 48 hrs by annexin V/propidium iodide staining-based flow cytometry (reference value: 92%); type: functional; details: HCT-116, 48 h, read-out: Activity
[18] = tested on: HCT-116; test: Induction of apoptosis in human HCT116 cells assessed as necrotic cells at 1 uM after 24 hrs by annexin V/propidium iodide staining-based flow cytometry (reference value: 3.49%); type: functional
[19] = tested on: HepG2; test: Cell cycle arrest in human HepG2 cells assessed as accumulation at S phase at 0.5 uM after 24 hrs by flow cytometry (reference value: 23.97%); type: functional
[20] = tested on: HCT-116; test: Induction of apoptosis in human HCT116 cells assessed as early apoptotic cells at 0.2 uM after 24 hrs by annexin V/propidium iodide staining-based flow cytometry (reference value: 2.83%); type: functional; how it was run: as §1
[21] = tested on: HCT-116; test: Induction of apoptosis in human HCT116 cells assessed as necrotic cells at 0.5 uM after 48 hrs by annexin V/propidium iodide staining-based flow cytometry (reference value: 3.49%); type: functional
[22] = tested on: HCT-116; test: Antitumor activity against human HCT116 cells xenografted in ip dosed Balb/c athymic nude mouse assessed as tumor growth inhibition administered daily; type: functional, organism-based; how it was run: as §2
[23] = tested on: HCT-116; test: Cell cycle arrest in human HCT116 cells assessed as accumulation at G1 phase at 0.5 uM after 24 hrs by flow cytometry (reference value: 53.98%); type: functional
[24] = tested on: HCT-116; test: Induction of apoptosis in human HCT116 cells assessed as late apoptotic cells at 1 uM after 24 hrs by annexin V/propidium iodide staining-based flow cytometry (reference value: 1.71%); type: functional
[25] = tested on: HepG2; test: Cell cycle arrest in human HepG2 cells assessed as accumulation at G2/M phase at 0.5 uM after 24 hrs by flow cytometry (reference value: 11.29%); type: functional
[26] = tested on: HepG2; test: Induction of apoptosis in human HepG2 cells assessed as necrotic cells at 1 uM after 48 hrs by annexin V/propidium iodide staining-based flow cytometry (reference value: 1.59%); type: functional
[27] = tested on: HepG2; test: Induction of apoptosis in human HepG2 cells assessed as necrotic cells at 0.2 uM after 48 hrs by annexin V/propidium iodide staining-based flow cytometry (reference value: 1.59%); type: functional
[28] = tested on: HUVEC; test: Antivascular activity against HUVEC assessed as aggregation of cells in small clumps at 250 to 500 nM after 8 hrs by Matrigel assay; type: functional, cell-based; details: Homo sapiens
How it was run: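 Wells of prechilled plates coated with Matrigel and solidified 45 min at 37 °C. HUVECs (1 × 10^4) in EBM-2 containing compound (125-500 nM) seeded onto the gel and incubated 8 h at 37 °C. Capillary networks photographed at 100×; tubule numbers and line lengths counted manually.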

[29] = tested on: HepG2; test: Cell cycle arrest in human HepG2 cells assessed as accumulation at S phase at 0.2 uM after 24 hrs by flow cytometry (reference value: 23.97%); type: functional

**Q.** For `CCOc1ccc(-c2nc(N)sc2-c2cc(OC)c(OC)c(OC)c2)cc1`, which “Ratio IC50” value [1] is on record?
**A.** 2.24

**Q.** And the Activity [2]?
**A.** 23.4%

**Q.** And the Activity [3]?
**A.** 50.57%

**Q.** What about the Activity [4] of the same compound?
**A.** 4.38%

**Q.** And the Activity [5]?
**A.** 7.43%

**Q.** What about the viability at 0.5 µM [6] of the same compound?
**A.** 29.6%

**Q.** And the Activity [7]?
**A.** 4.06%

**Q.** And the Activity [8]?
**A.** 7.86%

**Q.** And the Activity [9]?
**A.** Active

**Q.** And the viability at 0.5 µM [10]?
**A.** 29.1%

**Q.** What about the inhibition in vivo at 50 mg/kg [11] of the same compound?
**A.** 55.1%

**Q.** And the “Ratio IC50” value [12]?
**A.** 1.9

**Q.** What about the viability at 0.5 µM [13] of the same compound?
**A.** 80.7%

**Q.** What about the Activity [14] of the same compound?
**A.** 10.8%

**Q.** And the viability at 0.2 µM [15]?
**A.** 80.4%

**Q.** What about the IC50 [16] of the same compound?
**A.** 97 nM

**Q.** What about the viability at 1 µM [17] of the same compound?
**A.** 20.2%

**Q.** What about the Activity [18] of the same compound?
**A.** 3.15%

**Q.** What about the Activity [19] of the same compound?
**A.** 7.29%

**Q.** And the Activity [20]?
**A.** 7.8%

**Q.** And the Activity [21]?
**A.** 4.36%

**Q.** And the Activity [22]?
**A.** Dose-dependent effect

**Q.** And the Activity [23]?
**A.** 11.45%

**Q.** And the Activity [24]?
**A.** 17.1%

**Q.** And the Activity [25]?
**A.** 62.63%

**Q.** What about the Activity [26] of the same compound?
**A.** 0.4%

**Q.** What about the Activity [27] of the same compound?
**A.** 0.79%

**Q.** And the Activity [28]?
**A.** Active

**Q.** What about the Activity [29] of the same compound?
**A.** 29.88%
